From ChEMBL document CHEMBL1129419, “1-Aminocyclobutanecarboxylic acid derivatives as novel structural elements in bioactive peptides: application to tuftsin analogs” (J Med Chem, 1996)
Where a SMILES comes first, the peptide text is derived from it.

Key:
[1] = Plasma half life of compound reported; type: ADME, cell-free
Method in brief: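 Peptide (0.5 mg) was incubated in 0.5 mL human serum at 37 °C. Aliquots were taken at 0-240 min, boiled at 90-95 °C for 5 min, diluted with water and centrifuged. Intact peptide was quantified by isocratic RP-HPLC at 220 nm, with peak area referenced to an internal serum peak and time 0 set at 100%. Half-life was read from the degradation time course.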

[2] = Compound was evaluated for the secretion of interleukin-6 (IL-6) by macrophages incubated in the presence of antigen Keyhole Limpet Hemocyanin (KLH) at concentration of 2 x 10E-7 M; type: functional
Method in brief: (§1)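 Thioglycollate-elicited peritoneal macrophages from (BALB/c x C3H.eb)F1 mice (6-8 weeks), >90% pure, cultured at 10⁶/mL in DMEM for 48 h at 37 °C, 5% CO₂. Incubated 20 h in triplicate with KLH plus peptide (2 × 10^-7 to 2 × 10^-9 M). Pooled supernatants were assayed for IL-6 by B9 hybridoma proliferation ([³H]thymidine, 2-fold dilutions), giving arbitrary units with KLH alone set at 1000 units. Three experiments were averaged.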

[3] = Compound was evaluated for the secretion of interleukin-6 (IL-6) by macrophages incubated in the presence of antigen Keyhole Limpet Hemocyanin (KLH) at concentration of 2 x 10E-8 M; type: functional; method in brief: as §1
[4] = Compound was evaluated for the secretion of interleukin-6 (IL-6) by macrophages incubated in the presence of antigen Keyhole Limpet Hemocyanin (KLH) at concentration of 2 x 10E-9 M; type: functional; method in brief: as §1

| Compound | T1/2 [1] | Secretion [2] | Secretion [3] | half-life [1] | Secretion [4] |
| --- | --- | --- | --- | --- | --- |
| C[C@@H]1CC[C@]1(NC(=O)[C@H](CCCCN)NC(=O)[C@@H](N)[C@@H](C)O)C(=O)N[C@@H](CCCNC(=N)N)C(=O)O (stereo in doubt; 27b) | 15 min |  |  |  |  |
| C[C@@H]1CC[C@]1(NC(=O)[C@H](CCCCN)NC(=O)[C@@H](N)[C@@H](C)O)C(=O)N[C@@H](CCCNC(=N)N)C(=O)O (stereo in doubt; 27) |  | 30% |  |  |  |
| C[C@@H](O)[C@H](N)C(=O)N[C@]1(C(=O)N2CCC[C@H]2C(=O)N[C@@H](CCCN=C(N)N)C(=O)O)C[C@@H](CN)C1 |  | 68% | 54% |  |  |
| NCCCC[C@H](NC(=O)[C@]1(N)C[C@H](CO)C1)C(=O)N1CCC[C@H]1C(=O)N[C@@H](CCCN=C(N)N)C(=O)O |  | 125% | 29% |  |  |
| C[C@@H]1CC[C@]1(NC(=O)[C@H](CCCCN)NC(=O)[C@@H](N)[C@@H](C)O)C(=O)N[C@@H](CCCNC(=N)N)C(=O)O (stereo in doubt; 27a) |  | 141% | 95% | 25 min |  |
| C[C@@H](O)[C@H](N)C(=O)N[C@@H](CCCCN)C(=O)N1CCC[C@H]1C(=O)N[C@@H](CCCN=C(N)N)C(=O)O (H-TKPR-OH) |  | 78% | 42% |  | 32% |
| C[C@@H](O)[C@H](N)C(=O)N[C@@H](CCCCN)C(=O)N1CCC[C@H]1C(=O)N[C@]1(C(=O)O)C[C@@H](CN=C(N)N)C1 |  |  |  | 11 min |  |
| C[C@@H](O)[C@H](N)C(=O)NC1(C(=O)N2CCC[C@H]2C(=O)N[C@@H](CCCN=C(N)N)C(=O)O)CC(CCN)C1 (some centres undefined) |  |  |  | 13 min |  |
